Results on 97 compounds are retold here after ChEMBL document CHEMBL4513216, “Probing the Open Global Health Chemical Diversity Library for Multistage-Active Starting Points for Next-Generation Antimalarials” (ACS Infect Dis, 2020).

The nature of this data set: Toxicity liver stage against HepG2, at 10uM. The class given is cell-based. On the set-up: test concentration 10 uM, cell line HepG2-A16-CD81EGFP. As to conditions: human, HepG2-A16-CD81EGFP cells; read-out: INHIBITION
Put shortly:
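Uninfected HepG2-A16-CD81EGFP cells, 3 × 10^3 per well, 1536-well, plated on prespotted compound at 10 μM final, parasite-free screening media added to match infected plates; puromycin 10 μM positive, DMSO 0.5% negative; run in parallel with 48 h PbLuc assay at 37 °C, 5% CO2; viability by CellTiter-Glo luminescence, normalized to controls.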

As for `CCN(CC)c1ncc(CNCC2CCCn3ccnc32)s1` (configuration not stated), the cytotoxicity at 10 µM was -29.9%.

Consider `O=C(CN1CCN(c2ncnc3cccc(F)c23)CC1)N1CCCC1`, for which the cytotoxicity at 10 µM came out at 3.65%. The value for `CCCc1n[nH]c(C2CN(C(=O)CCn3ccccc3=O)CCO2)n1` (configuration not stated) was -0.438%.

With `O=C(c1ccco1)N1CCc2ncc(CN3CCOCC3)n2CC1`, the cytotoxicity at 10 µM is -78.7%. Turning to `O=C1CCN(C(=O)NCC(c2ccccc2)c2ccccc2)CCN1`, the cytotoxicity at 10 µM was -1.44%. For `Cc1cc(N(C)C)nc(C2COCCN2Cc2csc(C)n2)n1` (configuration not stated) the value was 1.75%.

With `CCc1nc2n(n1)CC(Nc1cc(C)nc3ncnn13)CC2` (configuration not stated), the cytotoxicity at 10 µM was -9.91%.

Turning to `CCn1cc(C(=O)NCc2csc(C3CC3)n2)c(C)n1`, the cytotoxicity at 10 µM worked out at 27.4%.

In the case of `CS(=O)(=O)N1CCO[C@@H]2CN(C(=O)C3CC(F)(F)C3)C[C@@H]2C1`, the cytotoxicity at 10 µM came to 6.19%. `Cc1cccnc1N1CCN(C(=O)CCc2cn3ccccc3n2)CC1`: the cytotoxicity at 10 µM was -6.21%. `Cc1nc2sccn2c1C(=O)N1CCc2[nH]cnc2C1`: the cytotoxicity at 10 µM is -6.11%.

As for `Cc1nn(C)c(C)c1CC(=O)N1CCCC(n2ccnc2C)C1` (configuration not stated), the cytotoxicity at 10 µM is -5.36%.

Take `Cc1cc(C)n(-c2ccccc2NC(=O)NCCCN(C)S(C)(=O)=O)n1`: the cytotoxicity at 10 µM was -4.01%. With `Cn1cc(CN2CC[C@H]3[C@H]2CC(=O)N3Cc2ccncc2)cn1`, the cytotoxicity at 10 µM is -5.87%. For `COc1cccc(N2CCN(Cc3cc(C)cc(F)c3)CC2=O)c1` the value was 25.9%.

Take `Cc1nc(CN2C(=O)C[C@@H]3[C@@H]2CCN3S(=O)(=O)C2CC2)cs1`: the cytotoxicity at 10 µM was -124%. For `CN(Cc1ccc(Cl)s1)C(=O)NCc1nnc2n1CCC2` the value was -5.36%; for `Nc1nccnc1C(=O)N(Cc1ccccc1O)CC1CCCO1` (configuration not stated), -4.45%; for `CCc1noc(CN(C)CC(c2cccs2)N2CCOCC2)n1` (configuration not stated), -4.56%. For `COCC(=O)N1CCC2(CC1)COCCN2Cc1ccc(F)cc1` the value was -73.4%. With `COc1nc2ccn(CCc3cnccn3)c(=O)c2cc1C#N`, the cytotoxicity at 10 µM stood at 54.1%. Turning to `c1cc(-c2nnc([C@H]3CCNC3)o2)ccn1`, the cytotoxicity at 10 µM came out at 4.82%. As for `CC(CCSc1ccccc1)N1CCN(C(=O)c2cccs2)CC1` (configuration not stated), the cytotoxicity at 10 µM came to 25.5%. As for `CCc1c(O)nc(SCC(=O)Nc2ccccc2)n(C(C)CC)c1=O` (configuration not stated), the cytotoxicity at 10 µM is 0.585%. For `O=C(c1ccc(OCC2CC2)cc1)N1CCOCC1c1ncon1` (configuration not stated) the value was 1.79%; for `O=S(=O)(c1ccccc1)N1CC[C@]2(C[C@@H](OCC3CC3)CO2)C1`, -81.3%. For `CC(C)C(C(=O)N1CCCN(c2cccnn2)CC1)n1cncn1` (configuration not stated) the value was -20.7%; for `Cc1noc(C)c1-c1cncc(C2CCCN2Cc2cncnc2)n1` (configuration not stated), 5.25%. For `C1CCC(c2nn3c(C4CCCO4)nnc3s2)C1` (configuration not stated) the value was 8.51%.

Turning to `Cc1cc(C)n(C2CCCN(C(=O)COCC(F)(F)F)C2)n1` (configuration not stated), the cytotoxicity at 10 µM is -4.3%. On to `COCCn1cnnc1Cn1ccnc1-c1ccccc1C`, for which the cytotoxicity at 10 µM was -7.58%.

In the case of `Cc1noc(C)c1CN1CCO[C@H]2CN(Cc3nccn3C)C[C@H]21`, the cytotoxicity at 10 µM amounted to 2.64%. For the compound `COc1ccc(-c2n[nH]cc2C2SCC(=O)Nc3[nH]ncc32)cc1` (configuration not stated), the cytotoxicity at 10 µM is -1.33%. For `CC1c2ncc(CNC(=O)C3CC3)n2CCN1Cc1ccsc1` (configuration not stated) the value was 1.06%; for `COCc1noc(C2(c3ccc(Br)cc3)CCOCC2)n1`, -9.61%.

In the case of `CC1=Nc2c(c(O)nn2C2CCOCC2)C(c2cccnc2)S1` (configuration not stated), the cytotoxicity at 10 µM turned out to be 5.11%. The value for `NC(=O)NC(CC(=O)NCCc1ccc(F)cc1)c1ccccc1` (configuration not stated) was -2.39%; that for `CC(=O)c1cccc(OCC(=O)NS(=O)(=O)c2ccc(Br)s2)c1` was -19.4%. For `CCCc1nc(CNc2cccc(C(=O)N3CCCC(O)C3)c2)no1` (configuration not stated) the value was -5.35%. The value for `Clc1ccc(CN2CCCC(Cn3cncn3)C2)c2ncccc12` (configuration not stated) was -13.7%; that for `COc1cc(CCC(C)O)c(OC)c2c1OCO2` (configuration not stated) was 6.79%; that for `Cc1ccccc1OCCCC(=O)N(C)CCC#N` was 2.33%. Turning to `CC(c1ccccc1)N(C)C(=O)Cn1cc(NC(=O)C(C)(C)C)cn1` (configuration not stated), the cytotoxicity at 10 µM is 4%.

For `Cn1ccc(CN2CCCC23CCNCC3)n1`, the cytotoxicity at 10 µM is 4.86%. Turning to `Cn1cnc(S(=O)(=O)N2CC3(CCN(CC4CC4)C3)C2)c1`, the cytotoxicity at 10 µM was -99.2%. For `Cc1nc(C)n(CC2CN(CCCOc3ccc(F)cc3)CCO2)n1` (configuration not stated) the value was -4.26%.

For the compound `Cc1cc(C)nc(N2CC[C@@]3(O)CCN(S(=O)(=O)N(C)C)C[C@H]3C2)n1`, the cytotoxicity at 10 µM came out at 3.5%.

Turning to `O=C(CN1CCCc2c(F)cc(Br)cc21)N1CCN(C(=O)C2CC2)CC1`, the cytotoxicity at 10 µM is -5.06%. For `CCOC(=O)CC1CCCCN1C(=O)c1cc(C)oc1C` (configuration not stated) the value was 5.44%; for `CCc1cccc(NS(=O)(=O)c2cc3c(c(C(=O)O)c2)OCCO3)c1`, 2.89%.

In the case of `CN(C)c1cc(CNC(=O)Nc2ccc(C#N)cc2)ccn1`, the cytotoxicity at 10 µM is -5.66%. As to `CC(C)n1ncc2c1NC(=O)CC2c1ccccc1Cl` (configuration not stated), the cytotoxicity at 10 µM stood at 33.5%.

For `COc1c(C)cnc(CN(C)C(=O)c2cccnc2N(C)C)c1C`, the cytotoxicity at 10 µM was -12.3%. The value for `CCCc1ccc(C(=O)N2Cc3c(Cn4ccnc4)nn(C)c3C2)cc1` was -73%; that for `CC(=O)c1c(C)nn(CC(=O)N2Cc3cnc(CC(C)C)nc3C2)c1C` was 3.75%. Consider `CCNc1cc2c(nn1)CCN(C(=O)C1CCc3ccccc31)C2` (configuration not stated), for which the cytotoxicity at 10 µM was determined as 0.169%.

`COCC(C)N(C)C(=O)CCc1c(C)nc2c(C#N)cnn2c1C` (configuration not stated): the cytotoxicity at 10 µM was -43.3%. The value for `Cc1c(C)n2c(SCC(=O)N3CCCCCC3)nnc2[nH]c1=O` was 0.0868%; that for `CC(C)CC(C)NCc1cccnc1N1CCOCC1` (configuration not stated) was -4.22%. As for `N#Cc1cccnc1NCCNC(=O)N1CCCC(N2CCCC2)C1` (configuration not stated), the cytotoxicity at 10 µM was 7.61%.

In the case of `CNc1cc(C2CCCN2Cc2ccccc2OCC(=O)O)ccn1` (configuration not stated), the cytotoxicity at 10 µM was -0.645%. The value for `CN1CCN(c2ccnc3c(F)cc(Br)cc23)CC1` was 27.2%. With `CC(C)Nc1nc2c(c(NC3CC3)n1)CCN(C1CCOCC1)CC2`, the cytotoxicity at 10 µM was found to be 12.3%. For `CCOCCC(=O)N1Cc2cnc(-c3ccccc3)nc2C1` the value was -6.88%; for `Cc1cc(CNC(=O)CN2CCN(C(=O)OC(C)(C)C)CC2)ccc1F`, -11.2%. For the compound `NC(=O)CN1CCC(C(=O)NCc2ccc3nonc3c2)CC1`, the cytotoxicity at 10 µM is -0.969%. As to `CCCC1CCN(C(=O)c2coc(COc3ccc(OC)cc3)n2)C1` (configuration not stated), the cytotoxicity at 10 µM was -0.551%. Regarding `O=C(NCCCO)c1nnsc1-c1ccc(Cl)cc1`, the cytotoxicity at 10 µM was found to be 4.62%.

As to `CC(C)(C(N)=O)N1CCN(C(=O)c2ccn(-c3cccc(Cl)c3)n2)CC1`, the cytotoxicity at 10 µM was -13.3%. With `CCc1ncncc1C(=O)NC1CCc2nc(C)cn2C1` (configuration not stated), the cytotoxicity at 10 µM is -17.3%. For `Cc1nn2cccnc2c1C(=O)N1CCCC(n2ccnc2C)C1` (configuration not stated), the cytotoxicity at 10 µM is -9.53%. Consider `Cc1ccc(C(=O)N2CC(C(N)=O)O[C@H](C)C2)c(C)c1` (some centres not stated), for which the cytotoxicity at 10 µM is -0.29%. As to `COc1c(Br)c(C(=O)NC2CCCC2)nn1C`, the cytotoxicity at 10 µM was determined as 6.44%. For `O=C(Cc1cccnc1)N1CCC2(CC1)CCN(C1CCOC1)C2` (configuration not stated) the value was -2.52%; for `Cc1nc(C)n(C2CCCN(C(=O)c3ccc(F)cc3F)C2)n1` (configuration not stated), -2.9%. As to `Cc1cncc(C(=O)N2CCOc3nc(C)ccc32)c1`, the cytotoxicity at 10 µM was determined as 5.19%. The value for `CN(Cc1ccccc1)C1(C(=O)NC(C)(C)CO)Cc2ccccc2C1` was 0.603%; that for `CCn1ccc(NC(=O)CCn2nc(C)c3ccccc32)n1` was 4.51%. The value for `COc1cc(N(C)CCC(O)c2ccccc2)ncn1` (configuration not stated) was -139%; that for `CC(C)(C)CN1CCC(c2nccnc2Nc2cnccn2)CC1` was -4.98%; that for `O=C(c1nn[nH]c1Nc1ccc(Cl)cc1)N1CCSCC1` was 4.67%. For `Cc1ccsc1CNC(=O)N(C)Cc1cnn(C)c1`, the cytotoxicity at 10 µM was -6.25%. With `c1cnnc(N[C@@H]2CC[C@@H]3CN(Cc4ccc5[nH]ccc5c4)C[C@@H]32)c1`, the cytotoxicity at 10 µM is -7.81%. The value for `Cc1cc(C)cc(NC(=O)N(CCC#N)CCCN(C)C)c1` was -49.3%; that for `COCCN1CCC2(C1)CN(c1ncc(F)cn1)C2` was 4.68%.

For the compound `O=C1CNc2ncnc(Nc3cnn(Cc4cccc(F)c4)c3)c2N1`, the cytotoxicity at 10 µM was 4.67%.

Turning to `COc1cccc(NC(=O)CC2Cn3ncnc3NC2=O)c1` (configuration not stated), the cytotoxicity at 10 µM was found to be 4.4%. For `Cc1nn(C)c(C)c1CCC(=O)Nc1cccn(C)c1=O` the value was -1.96%; for `CS(=O)(=O)NCc1ncn2c1CN(CCN1CCCC1)CCC2`, -74.9%. For the compound `CN1CCC(N(C)C[C@H]2CC[C@@H](Cc3ccc4c(cnn4C)c3)O2)CC1`, the cytotoxicity at 10 µM was found to be 5.03%. For `CCn1cnnc1CNC(=O)C1CCCN(Cc2cccc(F)c2)C1` (configuration not stated) the value was 3.5%; for `O=C1CCc2cc(S(=O)(=O)NCc3cc4n(n3)CCNC4)ccc2N1`, 3.28%; for `CN1CCCCC1c1ncc2c(n1)CCN(Cc1ccc(Cl)c(F)c1)C2` (configuration not stated), -27.7%. The value for `CCN1CC2(CC1=O)CN(C(=O)C(C)C)CCN(S(C)(=O)=O)C2` (configuration not stated) was -4.54%. The value for `CC(C)(C)n1ncc2c1NC(=O)CC2c1cccs1` (configuration not stated) was 3.48%; that for `CN1CC(C(=O)Nc2ccc(OCC(F)(F)C(F)F)nc2)CC1=O` (configuration not stated) was -8.64%; that for `COCCC(=O)N1C[C@@H](O)[C@H](N2CCN(c3ccccc3)CC2)C1` was 0.046%.
